Laboratory results from publication PMC2912405 (Journal of medicinal chemistry, 2010).
Where a name gives a salt, the structure may show the parent alone. Each block holds one compound with its values, some of them ahead of it.

How the values were obtained:
many lipases = settings: cited from earlier work
[1] = target: T1, purified human LAL (phLAL) (Homo sapiens, UniProt P38571); test: Lineweaver-Burk analysis of LAL inhibition; format: biochemical; settings: 30 min pre-incubation at 37 °C, 4MUO at various concentrations
T1 sequence (P38571 77-399): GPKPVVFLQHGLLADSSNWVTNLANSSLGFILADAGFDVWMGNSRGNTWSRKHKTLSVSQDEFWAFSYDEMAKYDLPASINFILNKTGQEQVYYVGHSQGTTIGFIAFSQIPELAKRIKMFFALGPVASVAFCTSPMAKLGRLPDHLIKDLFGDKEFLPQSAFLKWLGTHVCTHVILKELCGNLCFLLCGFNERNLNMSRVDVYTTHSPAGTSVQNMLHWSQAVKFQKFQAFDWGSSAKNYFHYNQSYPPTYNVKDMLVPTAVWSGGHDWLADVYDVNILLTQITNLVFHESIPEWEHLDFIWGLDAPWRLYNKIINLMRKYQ
How it was run: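 Recombinant purified human LAL pre-incubated with compound for 30 min at 37 °C in 200 mM sodium acetate pH 5.5, 0.02% Tween-20. Started with varied 4-methylumbelliferyl oleate in Triton X-100 and followed by fluorescence (355/450 nm) for 45 min. Compound levels given as final. Double-reciprocal plots fitted by linear regression, two independent experiments.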

phLAL [2] = target: T2, phLAL (Homo sapiens, UniProt P38571); settings: earlier study; cited from earlier work
T2 sequence (P38571 77-399): T1 sequence (P38571 77-399)

[3] = target: T1, purified human LAL (phLAL); settings: previous studies; cited from earlier work
[4] = target: T1, purified human LAL (phLAL); test: In vitro LAL activity assay; format: biochemical; settings: 10 μM compound; Supplemental Figures 1 and 2
LAL = target: T3, LAL (Homo sapiens, UniProt P38571); test: LAL activity in lysates of compound-treated cells; format: cell-based; settings: for inhibition of LAL in cell lysates: cells treated continuously ~4 days, Figure 4A; for inhibition of LAL in cell lysates after withdrawal: ~3 days treatment, ~1 day recovery in growth medium, Figure 4B
T3 sequence (P38571 77-399): T1 sequence (P38571 77-399)

phLAL [5] = target: T2, phLAL; test: Time-dependence of LAL inhibition; format: biochemical; settings: pre-incubation at 833 nM, 500 nM final, 37 °C; Figure 3
[6] = tested on: NPC1- or NPC2-defective mice; settings: ref 5a, 9; cited from earlier work
[7] = tested on: apparently normal human fibroblasts; test: LipidTOX green neutral lipid accumulation; format: cell-based; settings: normal cells, ~3 days treatment; Figure 4D
How it was run: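 Normal human fibroblasts kept in MEM (2.2 g/L bicarbonate, 10% FBS) and treated with compound for ~3 days. Stained with LipidTOX green and imaged at 482/35 nm excitation, 536/40 nm emission, 20× 0.5 NA objective, with autofocus per site. LSO ratio is thresholded LipidTOX fluorescence within LSOs, normalised to total cell area from low-threshold filipin signal.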

NPC1 mutant cells = test: Filipin LSO assay of cholesterol accumulation; format: cell-based, human; settings: ~3 days treatment, Figure 4C
How it was run: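 Compound-treated cells (~3 days) stained with filipin. Automated fluorescence imaging at 4 (10×) or 9 (20×) sites per well, 2×2 binning, laser autofocus per site, 12-bit images. After background correction, LSO ratio is integrated thresholded filipin fluorescence within LSOs, normalised to total cell area defined by low-threshold filipin signal.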

Compound: CCCCCCCCCCC[C@@H](C[C@@H]1OC(=O)[C@H]1CCCCCC)OC(=O)[C@H](CC(C)C)NC=O [orlistat]
- inhibition of lipases (many lipases): potent inhibitor of many lipases

Compound: Cl.NCCCCCCNC(=O)OCc1ccccc1 [benzyl N-(6-aminohexyl) carbamate hydrochloride]
- inhibition of LAL activity at 10 μM [4]: None of these carbamates inhibited LAL

Compound: CN(C)C(=O)Oc1cccc([N+](C)(C)C)c1 [neostigmine methyl sulfate]
- inhibition of LAL activity at 10 μM [4]: None of these carbamates inhibited LAL

Compound: CNC(=O)Oc1ccc2c(c1)[C@]1(C)CCN(C)[C@@H]1N2C [eserine]
- inhibition of LAL activity at 10 μM [4]: None of these carbamates inhibited LAL

Compound: COC(N)=O [methyl carbamate]
- inhibition of LAL activity at 10 μM [4]: None of these carbamates inhibited LAL

Compound: O=C(Oc1nsnc1N1CCOCC1)N1CCCCC1 [Compound 14]
- inhibition of LAL in cell lysates (LAL): much higher level of inhibition of LAL upon cell lysis than 11, 13, 15, and 17
- time-dependence of inhibition upon pre-incubation with phLAL (phLAL [2]): some time-dependence of inhibition
- potency and specificity towards LAL [3]: significant potency and specificity towards LAL

Compound: β-cyclodextrins
- accumulation of cholesterol and other lipids in LSOs [6]: significant reduction
- lifespan [6]: significantly extends lifespan

Continued, in another order:

- type of inhibition [1]: apparent competitive inhibitor
Compound: O=C(Oc1nsnc1N1CCCCC1)N1CCOCC1 [Compound 13]
- time-dependence of inhibition upon pre-incubation with phLAL (phLAL [2]): some time-dependence of inhibition
- potency and specificity towards LAL [3]: significant potency and specificity towards LAL

- inhibition of LAL in cell lysates after withdrawal (LAL): maximal potency
Compound: O=C(Oc1nsnc1N1CCCCCC1)N1CCCCC1 [Compound 16]
- inhibition of LAL in cell lysates (LAL): much higher level of inhibition of LAL upon cell lysis than 11, 13, 15, and 17

- inhibition of LAL activity at 10 μM [4]: None of these carbamates inhibited LAL
Compound: CN1CCC(OC(=O)Nc2ccc(F)cc2)CC1 [1-methyl-4-piperidinyl-N-(4-fluorophenyl) carbamate]

- inhibition of LAL activity at 10 μM [4]: None of these carbamates inhibited LAL
Compound: COc1ccccc1OCC(O)COC(N)=O (stereo not drawn) [guaiacol glyceryl ether carbamate]

- inhibition of LAL in cell lysates after withdrawal (LAL): maximal potency
Compound: O=C(Oc1nsnc1N1CCCC1)N1CCCCC1 [Compound 10, 4-(Pyrrolidin-1-yl)-1,2,5-thiadiazol-3-yl piperidine-1-carboxylate]
- pre-incubation time-dependence of inhibition (phLAL [5]): significantly higher time-dependence than other compounds
- inhibition of LAL in cell lysates (LAL): much higher level of inhibition of LAL upon cell lysis than 11, 13, 15, and 17

- inhibition of LAL in cell lysates (LAL): least potent
- inhibition of LAL in cell lysates after withdrawal (LAL): least potent
Compound: O=C(Oc1nsnc1N1CCOCC1)N1CCOCC1 [Compound 15]
- increase in neutral lipid accumulation [7]: least potent
- decrease in cholesterol accumulation (NPC1 mutant cells): least potent
- time-dependence of inhibition upon pre-incubation with phLAL (phLAL [2]): some time-dependence of inhibition
- potency and specificity towards LAL [3]: significant potency and specificity towards LAL

- inhibition of LAL in cell lysates after withdrawal (LAL): maximal potency
Compound: O=C(Oc1nsnc1N1CCCCC1)N1CCCCC1 [Compound 12]
- increase in neutral lipid accumulation [7]: most potent
- decrease in cholesterol accumulation (NPC1 mutant cells): most potent
- inhibition of LAL in cell lysates (LAL): much higher level of inhibition of LAL upon cell lysis than 11, 13, 15, and 17
